Source: PubChem (several laboratories)
Runt-SMMHC FRET: inhibitors of RUNX1 Runt–CBFb-SMMHC binding, primary screen, biochemical, FRET, Cerulean-Runt, Venus-CBFb-SMMHC, uHTS; Cerulean-Runt/Venus-CBFb-SMMHC FRET ratio 530/480, 1 h; actives 0.74% (n = 220,000); Runt-related transcription factor 1 (Homo sapiens) + Core-binding factor subunit beta …; AID 1434, 2008; inhibition, % at 20 µM;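 active means mean inhibition across duplicate retests at 20 µM reaching about 50%, limit read from the data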;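 further: 0% = DMSO wells and 100% = wells with excess untagged CBFb-SMMHC; inhibitors lower the FRET ratio by blocking Runt binding to CBFb-SMMHC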
Target sequence (Q01196 whole entry, looked up): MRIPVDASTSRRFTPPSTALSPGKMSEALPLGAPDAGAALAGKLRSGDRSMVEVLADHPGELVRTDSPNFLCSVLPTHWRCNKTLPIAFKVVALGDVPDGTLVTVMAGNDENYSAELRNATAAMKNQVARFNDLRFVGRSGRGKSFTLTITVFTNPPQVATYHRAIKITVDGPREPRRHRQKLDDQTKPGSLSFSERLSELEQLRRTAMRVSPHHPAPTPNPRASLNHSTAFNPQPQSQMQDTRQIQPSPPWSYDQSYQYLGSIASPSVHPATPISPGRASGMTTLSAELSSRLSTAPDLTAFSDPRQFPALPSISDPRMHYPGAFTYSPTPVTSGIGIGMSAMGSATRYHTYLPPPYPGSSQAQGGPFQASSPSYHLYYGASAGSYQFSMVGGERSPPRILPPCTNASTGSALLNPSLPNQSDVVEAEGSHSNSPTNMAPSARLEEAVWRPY
Target sequence (Q13951 whole entry, looked up): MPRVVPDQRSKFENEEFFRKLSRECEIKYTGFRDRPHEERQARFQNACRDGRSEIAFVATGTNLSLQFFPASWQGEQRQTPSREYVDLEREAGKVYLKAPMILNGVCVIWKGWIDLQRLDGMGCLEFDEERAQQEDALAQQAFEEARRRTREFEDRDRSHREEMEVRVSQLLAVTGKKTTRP
Runt-CBFb FRET: inhibitors of RUNX1 Runt–CBFb binding, primary screen, biochemical, FRET, Cerulean-Runt, Venus-CBFb, uHTS; Cerulean-Runt/Venus-CBFb FRET ratio 530/480, 1 h; AID 1496, 2009; Runt-related transcription factor 1 (Homo sapiens) + Core-binding factor subunit beta …; inhibition, % at 20 µM; actives 0.46% (n = 220,000);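 active means inhibition over about 50% at 20 µM in the single-dose screen, limit read from the data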;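 further: 0% = DMSO wells and 100% = excess unlabeled CBFb competitor control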
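Reagent – Venus-CBFb binding partner, 100 nM · Assay system – Cerulean-tagged RUNX1 Runt domain (FRET donor) fusion protein · Input – 100 nM per protein · Incubation – two 1 h room-temperature incubations shielded from light · Measured by – FRET fluorescence · Medium – Tris buffer pH 7.5 with salts and BSA · Benchmarks – unlabeled CBFb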
Hck Nef HTS: inhibitors of Nef-activated human Hck kinase, primary screen, biochemical, Z-Lyte FRET, 384-well, Hck-YEEI; Tyrosine-protein kinase HCK (Homo sapiens), P08631; Recombinant Hck-YEEI plus Nef, Z-Lyte FRET kinase assay; inhibition, % at 20 µM; actives 0.68% (n = 220,000); AID 463187, 2010;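 active means Hck-Nef kinase inhibition above about 50%, limit read from the data; inactive means inhibition below that limit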;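 further: 0% = DMSO with Hck plus Nef and 100% = Hck alone without Nef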
p97 inhibitor: inhibitors of human p97 ATPase, primary screen, biochemical; recombinant p97 ATPase, Kinase-Glo ATP luminescence, 3 h; inhibition, % at 8 µM; actives 0.42% (n = 220,000); AID 1481, 2009; in the data active means inhibition above about 15%;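 further: 0% = DMSO vehicle and 100% = wells lacking enzyme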
RanGTP-Impb inh: inhibitors of RanGTP-importin-beta interaction, primary screen, biochemical, FRET, CFP-Ran, YFP-importin-beta, homogeneous | AID 2216, 2009 | Ran GTPase (GTP-bound) - importin-beta complex | cell-free CFP-Ran/YFP-importin-beta FRET ratio | actives 1.1% (n = 300,000) | inhibition, % (concentration not given with the values);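 active means more than half of the replicate wells show a fall in the fluorescence ratio signal beyond about 16%, limit read from the data, passing the limit was not always enough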;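 further: 0% = DMSO wells and 100% = Ran loaded with GDP instead of GTP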
Tb hexokinase: Trypanosoma brucei hexokinase 1 inhibitors, primary screen, biochemical, G6PDH-coupled NADH absorbance, MLSCN library; recombinant TbHK1, G6PDH-coupled NADH A340; inhibition, % at 10 µM; actives 0.11% (n = 220,000); AID 1430, 2008;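 active means inhibition of 50% or more in the single-dose primary screen; inactive means inhibition below 50%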
Active calls of the source: *; ? = inconclusive; . = no result given. Shown are actives, neighbours in structure and some others; about 2.1% of the full set was active somewhere.

SMILES | Runt-SMMHC FRET | Runt-CBFb FRET | Hck Nef HTS | p97 inhibitor | RanGTP-Impb inh | Tb hexokinase
Cc1ccccc1/C=N/Nc1nc2ccccc2[nH]1 | 2.2 | 1.1 | 18.0 | 2.6 | -4.0 | -10.8
O=C(c1nc2ccc(Cl)cn2c1CNCCn1ccnc1)N1CCCCCCC1 | 3.5 | 0.9 | 14.0 | 6.4 | -1.5 | -2.3
CN(C(=O)CC1C(=O)NCCN1Cc1ccc(F)c(F)c1)C1CCCCC1 (configuration not stated) | . | . | . | . | 1.0 | .
Nc1[nH]nc2nc3ccccc3cc12 | -4.5 | 1.0 | 32.0 | 5.2 | -1.1 | -3.0
Cc1cccn2c(=O)c3cc(C(=O)NCc4ccco4)c(=N)n(C4CCCC4)c3nc12 | . | . | . | . | 130.0* | .
COc1cc(OC)cc(C(=O)c2c(C)c(C#N)c3ccccn23)c1 | . | . | . | . | -2.3 | .
CN1CCc2nc(NC(=O)c3cccc(OC(F)F)c3)sc2C1 | 68.6* | 23.2 | 7.9 | -3.4 | 19.2* | -31.7
CCN(CC)CCCNC(=O)C1CCC(=O)N(c2ccc(OC)cc2)C1c1ccc(F)cc1 (configuration not stated) | -9.7 | -1.9 | 0.4 | -6.4 | 53.7* | 1.0
Cc1cc(Nc2c(C)n(C)n(-c3ccccc3)c2=O)n2c(nc3ccccc32)c1C#N | 54.3 | 32.4 | 6.6 | 9.4 | 107.1* | -14.5
CCCCc1cc(=O)oc2cc(C)cc(O)c12 | -44.5 | . | -1.1 | -0.8 | 1.5 | -9.2
CCCCSc1nc2c(cnn2-c2ccccc2)c(=O)n1N | -0.5 | -0.4 | 28.2 | -2.0 | -1.4 | 5.3
Cc1cccn2c(=O)c3cc(C(=O)NC4CCCC4)c(=N)n(CC4CCCO4)c3nc12 (configuration not stated) | . | . | . | . | 191.6* | .
COCCNC(=O)/C(C#N)=C/c1c(N2CCN(C)CC2)nc2ccccn2c1=O | . | . | . | . | 97.4* | .
O=c1[nH]c(N/N=C/c2ccccc2)nc2ccccc12 | 50.5* | 37.6 | 5.9 | 4.0 | ? | -16.9
NC(=O)[C@@H]1CCCN1Cc1c(C(=O)N2CCN(C3CCCCC3)CC2)nc2ccccn12 | . | . | . | . | 111.5* | .
Nc1ccccc1C(O)(Cc1ccccc1)c1ccccc1 (configuration not stated) | . | . | . | . | 3.0 | .
C=C(C)Cc1c(C)c(C#N)c2nc3ccccc3n2c1N1CCCCC1 | 32.5 | 14.2 | 0.8 | -0.6 | 28.8* | -12.0
Cc1cc2c(c(=O)n1C)C(Cc1ccccc1)C(C#N)=C(N)O2 (configuration not stated) | 145.6* | 122.9* | 2.0 | 1.7 | 62.7* | -4.9
CCC(=O)Nc1nc(-c2ccc3c(c2)OCCO3)cs1 | -1.0 | -0.9 | 2.6 | -0.9 | 7.1 | -0.6
CCOC(=O)N1CCN(C(=O)c2cc3c(=O)n4cccc(C)c4nc3s2)CC1 | . | . | . | . | -1.4 | .
COc1ccc2[nH]c3c(C)c4ccncc4c(C)c3c2c1 | 21.8 | 11.0 | -3.7 | 13.8 | 45.0* | -7.1
COC(=O)C1=C(N)Oc2cc(C)n(Cc3ccncc3)c(=O)c2C1c1cccnc1 (configuration not stated) | . | . | -0.8 | -5.8 | -2.6 | 0.7
CSc1cccc(NC(=O)C2CCN(S(=O)(=O)c3cnc[nH]3)CC2)c1 | . | . | . | . | -0.5 | .
CCCCCCNC(=O)N[C@@H](C(=O)NCCC[C@H]1CN2C(=NC[C@@H]2Cc2ccccc2)N1CCc1cccc(OC)c1)C(C)C | 62.7* | 36.7 | 10.3 | . | 1.8 | 29.3
CC(C)OC(=O)c1sc2nc(-c3ccccc3)ccc2c1N | 4.3 | -0.7 | 0.1 | 0.2 | 20.2* | -3.2
SMILES | Runt-SMMHC FRET | Runt-CBFb FRET | Hck Nef HTS | p97 inhibitor | RanGTP-Impb inh | Tb hexokinase
Cc1cc2c(c(=O)n1CCc1ccccc1)C(C(C)C)C(C#N)=C(N)O2 (configuration not stated) | 5.6 | -0.4 | 2.4 | -4.4 | -0.8 | 2.7
CCCn1nc(NC(=O)C2CCCO2)c2cc3ccc(C)cc3nc21 (configuration not stated) | 29.1 | 18.0 | 28.3 | -0.8 | 20.9* | -18.0
Cc1cc(-c2ccco2)n2c(nc3ccccc32)c1C#N | -221.2 | -48.5 | -0.4 | 12.0 | -36.5 | -13.9
COc1ccc(N2CSC3=C(C#N)C(c4ccc(OC)c(OC)c4)CC(=O)N3C2)c(OC)c1 (configuration not stated) | 31.3 | 23.0 | 0.3 | -1.7 | 3.2 | -17.5
CC(=O)Oc1ccc2c3c(c(=O)oc2c1)CCCC3 | . | . | . | . | 5.6 | .
COc1ccc2cc(C(=O)NCc3ccco3)c(=Nc3ccc(C(=O)O)cc3)oc2c1 | -0.1 | 0.1 | -2.2 | 3.8 | 1.5 | -7.5
CCOc1cc(Br)c(Br)c(C=Nc2ccc(NC(C)=O)cc2)c1O | -20.2 | -4.6 | 62.6* | 3.9 | -6.9 | 10.0
O=C(CN1C(=O)NC2(CCCC2)C1=O)Nc1nc2ccccc2[nH]1 | . | . | . | . | -3.5 | .
COc1ccc(C)cc1S(=O)(=O)Nc1ccncc1 | -4.2 | 0.9 | 26.7 | 2.3 | 13.9* | 2.1
COc1ccccc1C1CCN(C(=O)c2ccccc2)CC1 | . | . | . | . | -0.6 | .
O=C(CN1CCN(c2ccccc2)CC1)Nc1ccccc1C(F)(F)F | -4.2 | 79.5* | 1.5 | 1.8 | 1.5 | -1.6
COc1cc(SC)ccc1C(=O)N(CC(=O)Nc1ccccc1Br)Cc1ccco1 | . | . | . | . | 2.5 | .
O=C(O)c1ccc(N/N=C/c2ccc(-c3ccc(Cl)cc3Cl)o2)cc1 | 81.2* | 79.8* | 49.2 | -0.8 | 88.1* | 8.9
CCCCCCOc1ccc(/C=c2\s/c(=C(/C#N)C(=O)NCc3ccco3)n(-c3ccccc3)c2=O)cc1 | 8.3 | -250.0 | 3.2 | 2.4 | 26.9* | 5.0
Cc1cccn2c(=O)c3cc(C(=O)NCC4CCCO4)c(=N)n(CC4CCCO4)c3nc12 (configuration not stated) | . | . | . | . | 187.7* | .
Cc1cc(C)cc(N(CC(=O)NC2CCCC2)C(=O)CNC(=O)c2cccs2)c1 | . | . | . | . | 2.4 | .
Cc1ccccc1CN1CCN(CC(=O)NCc2ccccc2)CC1 | . | . | . | . | -0.9 | .
NS(=O)(=O)c1ccc(NC(=S)NCc2cccc(Cl)c2)cc1 | -1.5 | 6.2 | 0.2 | 4.5 | 0.2 | 0.7
CCCOc1ccc2cc(C(=O)NCc3ccccc3)c(=O)oc2c1 | . | . | . | . | 58.9* | .
COc1cccc(-c2c3c([nH]c(=O)c2C#N)CCc2cc(OC)ccc2-3)c1 | 80.2* | 89.3* | 1.4 | -3.3 | 93.9* | -12.1
